The values that follow come from ChEMBL document CHEMBL1154372, “Steroidal sapogenins and glycosides from the rhizomes of Dioscorea bulbifera” (J Nat Prod, 2009).

Molecules are shown by their SMILES. Activity calls are given as the source filed them. No cut-off for these calls is given here.

For one test, the system named is Bel-7402. Kind of test: Cytotoxicity against human Bel7402 cells at 10 uM after 48 hrs by MTT assay. The test is classed as functional.
Conditions: not given
The essentials: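 Bel-7402 human hepatocellular carcinoma cells were grown in DMEM with 10% fetal calf serum at 37 °C under 5% CO2 and subcultured twice weekly. Cells were seeded at 7500 per well and, after 24 h, compound was added at 10 µM. After 48 h exposure in triplicate, MTT was added, formazan was dissolved in DMSO and absorbance was read at 570 nm. The value is % inhibition.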
For orientation: Formazan colour is commonly taken as a measure of viable cells.
Regarding `C[C@@H]1CC[C@@]2(OC1)O[C@H]1C[C@H]3[C@@H]4CCC5=CC(=O)CC[C@]5(C)[C@H]4CC[C@]3(C)[C@@]1(O)[C@@H]2C`, the outcome was inactive.

Consider `C[C@@H]1[C@@]2(CC[C@@](C)(CO)O2)O[C@H]2C[C@H]3[C@@H]4C=CC5=CC(=O)CC[C@]5(C)[C@H]4CC[C@]3(C)[C@]21O`, for which the outcome was inactive.

Consider `C[C@@H]1[C@@]2(CC[C@@](C)(CO)O2)O[C@H]2C[C@H]3[C@@H]4CCC5=CC(=O)CC[C@]5(C)[C@H]4CC[C@]3(C)[C@]21O`, for which the result was inactive.

As for `C[C@@H]1O[C@@H](O[C@H]2[C@H](O[C@H]3CC[C@@]4(C)C(=CC[C@@H]5[C@@H]4CC[C@@]4(C)[C@H]5C[C@@H]5O[C@]6(CC[C@](C)(O)CO6)[C@@H](C)[C@@]54O)C3)O[C@H](CO)[C@@H](O)[C@@H]2O[C@@H]2O[C@@H](C)[C@H](O)[C@@H](O)[C@H]2O)[C@H](O)[C@H](O)[C@H]1O`, the result was inactive.

With `C[C@@H]1CC[C@@]2(OC1)O[C@H]1C[C@H]3[C@@H]4CCC5=C[C@@H](O[C@@H]6O[C@H](CO)[C@@H](O)[C@H](O[C@@H]7O[C@@H](C)[C@H](O)[C@@H](O)[C@H]7O)[C@H]6O[C@@H]6O[C@@H](C)[C@H](O)[C@@H](O)[C@H]6O)CC[C@]5(C)[C@H]4CC[C@]3(C)[C@@]1(O)[C@@H]2C`, the Activity was found to be 99.1%.

On to `C/C(C(=O)CC[C@@H](C)CO)=C1/C(=O)C[C@H]2[C@@H]3CCC4=C[C@@H](O[C@@H]5O[C@H](CO)[C@@H](O)[C@H](O[C@@H]6O[C@@H](C)[C@H](O)[C@@H](O)[C@H]6O)[C@H]5O[C@@H]5O[C@@H](C)[C@H](O)[C@@H](O)[C@H]5O)CC[C@]4(C)[C@H]3CC[C@]12C`, for which the outcome was inactive.

For `C[C@@H]1[C@@]2(CC[C@](C)(O)CO2)O[C@H]2C[C@H]3[C@@H]4CCC5=CC(=O)CC[C@]5(C)[C@H]4CC[C@]3(C)[C@]21O`, the result was inactive.

`C[C@@H]1O[C@@H](O[C@@H]2[C@@H](O)[C@H](O[C@H]3CC[C@@]4(C)C(=CC[C@@H]5[C@@H]4CC[C@@]4(C)[C@H]5C[C@@H]5O[C@]6(CC[C@](C)(O)CO6)[C@@H](C)[C@@]54O)C3)O[C@H](CO)[C@H]2O)[C@H](O)[C@H](O)[C@H]1O`: the result was inactive.

The next test deals with SMMC-7721. Kind of test: Growth inhibition of human SMMC7721 cells after 48 hrs by MTT assay. The test is classed as functional, cell-based. The note with it: SMMC-7721, 48 h. In short, it runs like this:
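SMMC7721 human hepatocellular carcinoma cells were kept in DMEM with 10% fetal calf serum at 37 °C and 5% CO2, and passaged twice weekly to stay in log growth. After 24 h at 7500 cells per well, compounds were added at various concentrations for 48 h, in triplicate. Viability was read as MTT formazan dissolved in DMSO, at 570 nm. IC50 determined; 10-hydroxycamptothecin served as positive control.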
As usually defined, the IC50 is the midpoint of a concentration-inhibition curve. Low values mean greater potency, high ones weaker potency. `C[C@@H]1CC[C@@]2(OC1)O[C@H]1C[C@H]3[C@@H]4CCC5=C[C@@H](O[C@@H]6O[C@H](CO)[C@@H](O)[C@H](O[C@@H]7O[C@@H](C)[C@H](O)[C@@H](O)[C@H]7O)[C@H]6O[C@@H]6O[C@@H](C)[C@H](O)[C@@H](O)[C@H]6O)CC[C@]5(C)[C@H]4CC[C@]3(C)[C@@]1(O)[C@@H]2C`: the IC50 came out at 4.54 µM.

`CC[C@@]1(O)C(=O)OCc2c1cc1n(c2=O)Cc2cc3cc(O)ccc3nc2-1` [HYDROXYCAMPTOTHECIN]: half-maximal inhibition (IC50) required 0.14 µM. This IC50 is about 32-fold lower than that of the molecule before.
